Test results published in ChEMBL document CHEMBL1134458, “Synthesis and structure-activity relationships of cetiedil analogues as blockers of the Ca(2+)-activated K+ permeability of erythrocytes” (J Med Chem, 2001).
pIC50: −log10 of the molar value.

Experiments:
[1] = (§1) Partition coefficient (logP); type: physicochemical; conditions: octanol/water
Outline: (§2)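 Calculated, not measured, for the free base by summing Mannhold/Rekker revised hydrophobic fragmental constants.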

Oryctolagus cuniculus [2] = organism: Oryctolagus cuniculus; assay: Inhibition of K+ loss from rabbit blood cells treated with [Ca2+] ionophore A-23187.; type: functional
Outline: (§3)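 Rabbit red cells were stored at 4 °C for up to 4 days, then suspended at ~1% hematocrit in low-K⁺ saline (0.1 mM KCl, 1 mM CaCl₂, inosine, Tris, pH 7.4) at 37 °C. They were preincubated 40–60 min with compound from DMSO stock (120 min for one; 3 min for highly lipophilic ones). A23187 2 μM was added, and K⁺ loss was read by K⁺ electrode over 3 min. Total K⁺ came from digitonin lysis, and loss was expressed as % of control.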

Oryctolagus cuniculus [3] = organism: Oryctolagus cuniculus; assay: Concentration required to cause 50% inhibition of K+ loss from rabbit blood cells treated with [Ca2+] ionophore A-23187; type: functional
Outline: as §3, with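 “control. Assays were run ≥3 times, and IC50 was fitted by Hill equation (common nH, 100% maximum).” for “control.”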

[4] = as §1; type: physicochemical; conditions: octanol/water; outline: as §2; remark: listed apart in the source

SMILES | logP [1] | logP ([1]; read-out: logP) | pIC50 (Oryctolagus cuniculus [2]) | pIC50 (Oryctolagus cuniculus [3]) | logP [4]
COc1ccc(CC2(C(=O)OCCN3CCCCCC3)c3ccccc3-c3ccccc32)cc1 | 7.09 | 7.75 | 5.55 |  | 
C(#CCC1(Cc2ccccc2)c2ccccc2-c2ccccc21)CN1CCCCCC1 | 9.1 |  |  | 5.82 | 7.9
O=C(OCCN1CCCCCC1)C1c2ccccc2-c2ccccc21 | 5.24 | 5.47 | 4.38 |  | 
O=C(CC1CCCCC1)OCCN1CCCCCC1 | 4.93 | 5.18 | 3.54 |  | 
O=C(Cc1ccsc1)OCCN1CCCCCC1 | 3.55 | 3.45 | 3.85 |  | 
O=C(OCCN1CCCCCC1)C1(Cc2ccc(Cl)cc2)c2ccccc2-c2ccccc21 | 7.89 | 8.41 | 5.54 |  | 
O=C(OCCN1CCCCCC1)c1c2ccccc2cc2ccccc12 |  | 6.45 |  | 4.55 | 6.36
O=C(OCCN1CCCCCC1)C(c1ccccc1)c1ccsc1 (stereo unspecified) | 4.9 | 5.15 | 4.33 |  | 
O=C(OCCN1CCCCCC1)C1(Cc2ccc(F)cc2)c2ccccc2-c2ccccc21 | 7.32 | 7.92 |  |  | 
O=C(CC(c1ccccc1)(c1ccccc1)c1ccccc1)OCCN1CCCCCC1 |  | 7.65 |  | 5.03 | 7.11
O=C(OCCN1CCCCCC1)C(c1ccccc1)c1ccccc1 | 5.25 | 5.44 | 3.79 |  | 
O=C(NCCN1CCCCCC1)C(c1ccsc1)C1CCCCC1 (stereo unspecified) | 5.11 | 5.15 | 4.12 |  | 
O=C(OCCN1CCCCCC1)C(c1ccsc1)C1CCCCC1 (stereo unspecified) | 5.98 | 6.59 | 4.60 |  | 
O=C(CC(c1ccccc1)c1ccccc1)OCCN1CCCCCC1 | 5.67 | 5.96 | 4.37 |  | 
O=C(OCCN1CCCCCC1)C1(Cc2ccccc2)c2ccccc2-c2ccccc21 | 7.18 | 7.68 | 5.40 |  | 
O=C(OCCN1CCCCCC1)C(c1ccccc1)(c1ccccc1)c1ccccc1 |  | 7.14 |  | 5.09 | 6.69
O=C(OCCCN1CCCCCC1)C(c1ccccc1)(c1ccccc1)c1ccccc1 |  | 7.65 |  | 5.04 | 6.4
c1ccc(C(CCOCCN2CCCCCC2)(c2ccccc2)c2ccccc2)cc1 |  | 7.83 |  | 5.26 | 7.35
O=C(OCCN1CCCCCC1)C12C[C@H]3C[C@@H](C1)C[C@@H](C2)C3 | 4.38 | 5.6 | 3.75 |  | 
O=C(OCCN1CCCCCC1)c1ccc2ccccc2c1 | 5.18 | 5.16 | 3.55 |  | 
O=C(OCCN1CCCCCC1)C1(Cc2ccc([N+](=O)[O-])cc2)c2ccccc2-c2ccccc21 | 6.92 | 7.44 | 5.34 |  | 
O=C(OCCN1CCCCCC1)C(C1CCCCC1)C1CCCCC1 | 6.86 | 8.33 | 4.85 |  | 
O=C(OCCN1CCCCCC1)C(c1ccccc1)C1CCCCC1 (stereo unspecified) | 5.93 | 6.88 | 4.74 |  | 
O=C(OCCN1CCCCCC1)c1cccc2ccccc12 | 5.18 | 5.16 | 3.65 |  | 
